The target in data set [1] is T1, Sodium-dependent noradrenaline transporter (Homo sapiens, UniProt P23975). As to the kind of experiment: Displacement of [3H]nisoxetine from human NET by scintillation proximity assay. In a few lines: (§1)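 Human transporter binding by scintillation proximity assay: inhibition of [³H]nisoxetine (NET), [³H]WIN 35,428 (DAT) or [³H]citalopram (SERT) binding measured. Ki values are the mean of at least two experiments, each run in duplicate.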
On the technique in general: Displacement assays read how much labelled ligand stays bound in the presence of the test substance.

Data set [2] addresses Sodium-dependent dopamine transporter (Homo sapiens, UniProt Q01959). As to the kind of experiment: Displacement of [3H]WIN-35,428 from human DAT by scintillation proximity assay. In outline:
as §1

Data set [3] has as its target Sodium-dependent serotonin transporter (Homo sapiens, UniProt P31645). In words: Displacement of [3H]citalopram from human SERT by scintillation proximity assay. In outline: as §1
Data set [4] concerns the target T2, 5-hydroxytryptamine receptor 1A (Homo sapiens, UniProt P08908).
T2 sequence (P08908 whole entry): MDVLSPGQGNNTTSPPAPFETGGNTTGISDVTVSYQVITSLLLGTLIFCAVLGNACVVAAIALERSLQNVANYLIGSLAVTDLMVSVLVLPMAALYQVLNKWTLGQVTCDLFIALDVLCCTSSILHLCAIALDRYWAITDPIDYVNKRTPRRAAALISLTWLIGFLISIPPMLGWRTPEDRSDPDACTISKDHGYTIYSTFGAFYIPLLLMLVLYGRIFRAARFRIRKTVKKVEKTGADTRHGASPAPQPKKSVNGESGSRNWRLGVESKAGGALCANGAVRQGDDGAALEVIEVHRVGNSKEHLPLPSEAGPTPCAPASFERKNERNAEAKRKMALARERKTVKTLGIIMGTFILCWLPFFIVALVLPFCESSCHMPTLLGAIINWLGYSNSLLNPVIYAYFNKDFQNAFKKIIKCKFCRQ
In words: Displacement of [3H]8-OH-DPAT from human cloned 5HT1A receptor by liquid scintillation spectrophotometry.

Data set [5] has as its system Rattus norvegicus. In words: In vivo 5HT1A receptor occupancy in rat brain at 10 mg/kg, sc after 1 hr. The class given is functional. As to conditions: route subcutaneous. In a few lines:
(§2)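 Ex vivo receptor occupancy of NET and 5-HT1A in rat brain, collected 1 h after 10 mg/kg subcutaneous dosing.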

Data set [6] has as its system Rattus norvegicus. In words: In vivo NET occupancy in rat brain at 10 mg/kg, sc after 1 hr. The class given is functional. As to conditions: route subcutaneous. In outline:
as §2

Data set [7] is described as follows: Cmax in dog at 5 mg/kg, po after 1 hr. The class given is ADME, organism-based, Canis lupus familiaris. More on the design: dose 5 mg/kg, route oral. To be noted: in vivo.
The nature of data set [8]: Tmax in dog at 5 mg/kg, po. The class given is ADME, organism-based, Canis lupus familiaris. More on the design: dose 5 mg/kg, route oral. To be noted: in vivo.
The nature of data set [9]: AUC ( 0 to 24 hrs) in dog at 5 mg/kg, po after 1 hr. The class given is ADME, organism-based, Canis lupus familiaris. More on the design: time < 24 hr, dose 5 mg/kg, route oral. To be noted: plasma.
A short description of data set [10]: Half life in dog at 5 mg/kg, po. More on the design: dose 5 mg/kg, route oral. The class given is ADME, organism-based, Canis lupus familiaris. As to conditions: in vivo.
A short description of data set [11]: Drug level in rat brain at 10 mg/kg, sc after 1 hr. More on the design: dose 10 mg/kg, route subcutaneous. The class given is ADME, organism-based. To be noted: read-out: Drug uptake. In a few lines:
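Rats dosed subcutaneously at 10 mg/kg; total brain drug concentration measured 1 h post-dose. Reported as mean with SEM, n = 4.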

Data set [12] addresses T2, 5-hydroxytryptamine receptor 1A. As to the kind of experiment: Agonist activity at 5HT1A receptor by GTPgammaS binding assay. The class given is functional. A general note: GTPγS resists hydrolysis and so accumulates on activated G proteins.
Data set [13] addresses T1, Sodium-dependent noradrenaline transporter. As to the kind of experiment: […] at human cloned NET expressed in HEK293 cells by FLIPR assay. The class given is functional, cell-based.
For data set [14], the system named is Rattus norvegicus. As to the kind of experiment: In vivo 5HT1A receptor occupancy in sc dosed rat brain. The class given is functional. In outline:
(§3)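 Ex vivo NET and 5-HT1A occupancy in rat brain from a subcutaneous dose–response, read 1 h post-dose. ID50 derived from the dose–response. For 5-HT1A, the dose giving 10% receptor occupancy was also determined.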

The subject of data set [15] is Rattus norvegicus. In words: In vivo NET occupancy in sc dosed rat brain. The class given is functional. To be noted: read-out: ID50 (the source's name). In a few lines: as §3

Sodium-dependent dopamine transporter, sequence (Q01959 whole entry): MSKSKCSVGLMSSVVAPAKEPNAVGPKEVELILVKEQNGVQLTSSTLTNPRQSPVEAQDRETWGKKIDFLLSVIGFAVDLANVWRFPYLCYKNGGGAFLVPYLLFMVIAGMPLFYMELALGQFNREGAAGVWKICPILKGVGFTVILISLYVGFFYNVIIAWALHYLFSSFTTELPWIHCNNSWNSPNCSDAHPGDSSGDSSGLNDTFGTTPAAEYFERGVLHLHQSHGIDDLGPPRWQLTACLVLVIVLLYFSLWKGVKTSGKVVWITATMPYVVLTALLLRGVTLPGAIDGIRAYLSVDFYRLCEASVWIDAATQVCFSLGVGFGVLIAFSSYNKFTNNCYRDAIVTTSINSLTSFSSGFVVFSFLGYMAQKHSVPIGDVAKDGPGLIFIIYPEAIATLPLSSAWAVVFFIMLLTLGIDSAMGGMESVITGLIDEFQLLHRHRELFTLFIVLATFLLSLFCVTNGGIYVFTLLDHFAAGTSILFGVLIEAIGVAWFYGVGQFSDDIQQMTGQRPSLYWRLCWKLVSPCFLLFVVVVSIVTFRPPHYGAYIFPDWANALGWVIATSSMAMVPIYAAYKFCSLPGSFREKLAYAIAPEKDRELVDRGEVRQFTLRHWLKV
Sodium-dependent serotonin transporter, sequence (P31645 whole entry): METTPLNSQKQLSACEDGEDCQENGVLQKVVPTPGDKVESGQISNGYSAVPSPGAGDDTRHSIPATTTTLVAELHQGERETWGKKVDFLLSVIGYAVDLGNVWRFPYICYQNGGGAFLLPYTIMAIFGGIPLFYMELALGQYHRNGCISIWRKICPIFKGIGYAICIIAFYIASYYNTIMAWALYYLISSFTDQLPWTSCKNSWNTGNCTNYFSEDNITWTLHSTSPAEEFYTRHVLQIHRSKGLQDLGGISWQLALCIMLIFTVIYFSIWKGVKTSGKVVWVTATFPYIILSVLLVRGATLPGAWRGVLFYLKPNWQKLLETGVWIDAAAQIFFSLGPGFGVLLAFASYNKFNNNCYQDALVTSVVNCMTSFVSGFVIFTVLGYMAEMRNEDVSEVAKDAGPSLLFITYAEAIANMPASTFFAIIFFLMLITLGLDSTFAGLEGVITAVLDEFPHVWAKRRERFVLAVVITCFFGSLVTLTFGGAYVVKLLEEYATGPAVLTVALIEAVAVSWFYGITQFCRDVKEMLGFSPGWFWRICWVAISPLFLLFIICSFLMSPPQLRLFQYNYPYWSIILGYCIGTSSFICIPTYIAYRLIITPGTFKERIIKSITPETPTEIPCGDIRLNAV
T1 sequence (P23975 whole entry): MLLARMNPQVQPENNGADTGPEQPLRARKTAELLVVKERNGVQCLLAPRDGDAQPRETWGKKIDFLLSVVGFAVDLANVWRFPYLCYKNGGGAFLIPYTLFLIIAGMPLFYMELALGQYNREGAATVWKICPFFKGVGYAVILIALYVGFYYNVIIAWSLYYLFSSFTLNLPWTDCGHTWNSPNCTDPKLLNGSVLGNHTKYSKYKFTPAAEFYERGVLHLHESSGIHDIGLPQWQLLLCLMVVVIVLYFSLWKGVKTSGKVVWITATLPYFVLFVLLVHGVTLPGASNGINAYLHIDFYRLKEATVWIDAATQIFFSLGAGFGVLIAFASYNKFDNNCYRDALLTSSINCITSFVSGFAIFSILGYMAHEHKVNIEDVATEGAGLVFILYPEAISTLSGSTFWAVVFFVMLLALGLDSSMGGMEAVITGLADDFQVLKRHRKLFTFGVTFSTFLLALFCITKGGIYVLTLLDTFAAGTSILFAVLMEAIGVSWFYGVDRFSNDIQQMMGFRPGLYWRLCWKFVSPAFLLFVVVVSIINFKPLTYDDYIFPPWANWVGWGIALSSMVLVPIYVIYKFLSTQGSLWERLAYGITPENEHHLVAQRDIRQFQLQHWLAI

Turning to `Cc1cccc(F)c1Oc1cccc(F)c1OC1CCNCC1`, the inhibitory constant (Ki) in [1] is 323 nM; in data set [2], above 6460 nM; in data set [3], 3250 nM; in [4], 4 nM.
For the molecule `Cc1cccc(F)c1Oc1cccc(F)c1OC1CNC1`, the Ki in data set [1] was 116 nM; in data set [2] it was above 6460 nM; in [3], 1160 nM; in data set [4], 3 nM. Further, the results for the Activity in the data set with Rattus norvegicus [5] and in the data set on Rattus norvegicus [6] were 76% and 84%, respectively. For the same molecule, the highest level in data set [7] (Cmax) was 525 ng/mL. Further, the Tmax in [8] is 1 h. This molecule had an AUC(0-t) at 24 h in data set [9] of 2800 ng·h/mL. The same molecule gave a half-life in data set [10] of 3.01 h. The concentration at 1 h in [11] is 5690 ng/mL. Further, the figures for the EC50 in [12] and in [13] were 225 nM and 239 nM, respectively.
For the molecule `Fc1ccccc1Oc1cccc(F)c1C1CCNCC1`, the results for the Activity in the data set on Rattus norvegicus [5] and in the data set on Rattus norvegicus [6] were 62% and 80%, respectively. Also, the concentration at 1 h in data set [11] came out at 2230 ng/mL.
Take `Fc1ccccc1Oc1cccc(F)c1OC1CCNC1` (centres undefined): the Ki in data set [1] was 1020 nM; in data set [2] it was 3880 nM; in data set [3], above 4710 nM; in [4], 8 nM.
The corresponding values for `Fc1cccc(Oc2cccc(Cl)c2Cl)c1OC1CNC1` are 374 nM, 312 nM, 94 nM and 16 nM.
For the molecule `Cc1cccc(Cl)c1Oc1cccc(F)c1OC1CNC1`, the Ki in [1] was 433 nM; in data set [2], above 6410 nM; in data set [3] it was above 4610 nM; in data set [4], 16 nM.
The corresponding values for `Fc1ccccc1Oc1ccccc1OC1CCNC1` (centres undefined) are 1350 nM, above 6220 nM, above 4710 nM and 193 nM.
For `Fc1ccccc1Oc1cccc(F)c1OC1CCNCC1`, in that order: 489 nM, 2190 nM, above 4650 nM and 30 nM.
Take `Fc1cccc(F)c1Oc1cccc(F)c1OC1CNC1`: the Ki in data set [1] is 482 nM; in data set [2], above 6410 nM; in data set [3] it was above 4620 nM; in data set [4], below 3 nM.
The corresponding values for `Fc1cccc(Cl)c1Oc1ncccc1OC1CCNC1` (centres undefined) are 1140 nM, above 4620 nM, above 6130 nM and 203 nM.
Regarding `Fc1cccc(Cl)c1Oc1cccc(F)c1O[C@@H]1CCNC1`, the Ki is 110 nM in [1], above 5870 nM in data set [2] and above 4530 nM in data set [3]. Moreover, the Cmax in data set [7] is 146 ng/mL. Further, in data set [8], the time to peak (Tmax) was determined as 1 h. Besides, the AUC(0-t) at 24 h in data set [9] was determined as 560 ng·h/mL. In [10], the half-life was 1.85 h.
Consider `Fc1ccccc1Oc1ccccc1OC1CNC1`, for which the inhibitory constant (Ki) in [1] was 528 nM; in data set [2] it was 2040 nM; in data set [3], above 4710 nM; in data set [4], 22 nM.
For the molecule `c1ccc(Oc2ccccc2OC2CNC2)cc1`, the Ki in [1] stood at 1640 nM; in data set [2], 2090 nM; in [3] it was 2670 nM; in data set [4] it was 57 nM.
For `Fc1cccc(Oc2c(Cl)cccc2Cl)c1OC1CNC1`, in that order: 164 nM, above 5940 nM, above 4620 nM and 6 nM.
For `Fc1ccccc1Oc1cccc(F)c1OC1CCCNC1` (centres undefined), in that order: 1950 nM, above 5590 nM, above 4710 nM and 90 nM.
Take `Fc1cccc(Cl)c1Oc1cccc(F)c1OC1CCNC1` (centres undefined): the figures for the Ki in data set [1], in data set [2] and in data set [3] were 226 nM, above 6460 nM and above 4900 nM, respectively. Besides, the Activity is recorded as 73% with Rattus norvegicus [5] and 54% in the data set on Rattus norvegicus [6]. Moreover, the concentration at 1 h in data set [11] worked out at 5620 ng/mL. The EC50 in data set [13] was 97 nM.
In the case of `Fc1cccc(Cl)c1Oc1cccc(F)c1OC1CCNCC1`, the Ki is 218 nM in data set [1], above 6370 nM in [2], 2040 nM in data set [3] and 8 nM in data set [4].
The corresponding values for `Fc1ccccc1Oc1cccc(F)c1OC1CNC1` are 507 nM, above 4860 nM, above 4710 nM and 12 nM.
For the molecule `Cc1cccc(F)c1Oc1cccc(F)c1OC1CCNC1` (centres undefined), the Ki was 328 nM in [1], above 6460 nM in [2], above 4690 nM in data set [3] and 4 nM in data set [4].
The corresponding values for `Fc1cccc(Oc2ccccc2Cl)c1OC1CNC1` are 198 nM, 4700 nM, 1710 nM and 14 nM.
For `Fc1cccc(Cl)c1Oc1cccc(F)c1OC1CNC1`, the Ki was 138 nM in data set [1], above 6460 nM in [2], above 4900 nM in data set [3] and 1 nM in data set [4]. Besides, the values for the Activity in the data set on Rattus norvegicus [5] and in the data set with Rattus norvegicus [6] were 81% and 87%, respectively. Moreover, the ID10 with Rattus norvegicus [14] is below 1 mg/kg. Further, the ED50 in the data set with Rattus norvegicus [15] came to 1.2 mg/kg. The molecule also came in with a Cmax in data set [7] of 919 ng/mL. For the same molecule, the Tmax in data set [8] amounted to 1 h. Also, the AUC(0-t) at 24 h in data set [9] stood at 3480 ng·h/mL. Besides, the half-life in [10] was 2.35 h. In addition, the concentration at 1 h in [11] was 5900 ng/mL. Also, the EC50 in data set [12] was determined as 197 nM; in data set [13], 28 nM.
Consider `Fc1ccccc1Oc1ccccc1OC1CCNCC1`, for which the Ki in data set [1] is 1000 nM; in data set [2] it was 4510 nM; in [3] it was above 4710 nM; in [4], 693 nM.
Take `Fc1cccc(Cl)c1Oc1cccc(F)c1O[C@H]1CCNC1`: the inhibition constant (Ki) is 1010 nM in [1], above 5870 nM in data set [2] and above 4530 nM in data set [3].
For the molecule `Fc1cccc(Cl)c1Oc1ncccc1OC1CNC1`, the inhibition constant Ki in data set [1] is 73 nM; in data set [2], above 4260 nM; in data set [3], above 6280 nM; in data set [4], 64 nM.
The corresponding values for `Fc1cccc(Oc2ccccc2Cl)c1OC1CCNC1` (centres undefined) are 192 nM, 2030 nM, 2230 nM and 19 nM.

Broadly, the Ki is the dissociation constant of the complex between target and ligand, obtained from inhibition or displacement. As a reminder, the Cmax is the peak of the concentration-time curve. A word on the Tmax: it is the time at which the peak concentration occurs. The term AUC(0-t) denotes the area under the concentration-time curve up to a stated or last time point. High values mean more exposure, low ones less exposure. Broadly, the half-life is how long it takes for the measured level to halve. High values mean slow decline, low ones rapid decline. In general, EC50 refers to the concentration giving half of the maximal effect.

The values are drawn from ChEMBL document CHEMBL1641456, “Design, synthesis, and pharmacological evaluation of azetedine and pyrrolidine derivatives as dual norepinephrine reuptake inhibitors and 5-HT(1A) partial agonists” (Bioorg Med Chem Lett, 2011).
